Measured values reported in ChEMBL document CHEMBL3271935, “Synthesis and biological activity of some broad-spectrum N-acylphenyglycine cephalosporins” (1977).

Experiments:
[1] = test system: Staphylococcus aureus; experiment: Antibacterial activity against penicillin G resistant Staphylococcus aureus HH 127 assessed as growth inhibition by two-fold agar dilution method; type: functional
How it was run: (§1)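 Twofold agar dilution on Trypticase soy agar buffered to pH 6.0. MIC reported in μg/mL.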

[2] = test system: Escherichia coli; experiment: Antibacterial activity against Escherichia coli 12140 assessed as growth inhibition by two-fold agar dilution method; type: functional
How it was run: (§2)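 MIC (μg/mL) by twofold agar dilution on Trypticase soy agar buffered to pH 6.0.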

[3] = test system: Klebsiella pneumoniae; experiment: Antibacterial activity against Klebsiella pneumoniae 4200 assessed as growth inhibition by two-fold agar dilution method; type: functional; how it was run: as §2
[4] = test system: Salmonella paratyphi; experiment: Antibacterial activity against Salmonella paratyphi ATCC 12176 assessed as growth inhibition by two-fold agar dilution method; type: functional, Salmonella enterica subsp. enterica serovar Paratyphi A; conditions: Salmonella enterica; how it was run: as §1
[5] = test system: Klebsiella aerogenes; experiment: Antibacterial activity against Enterobacter aerogenes ATCC 13048 assessed as growth inhibition by two-fold agar dilution method; type: functional; how it was run: as §2
[6] = test system: Morganella morganii; experiment: Antibacterial activity against indole positive Proteus morganii 179 assessed as growth inhibition by two-fold agar dilution method; type: functional; how it was run: as §2
[7] = test system: Pseudomonas aeruginosa; experiment: Antibacterial activity against Pseudomonas aeruginosa HH 63 assessed as growth inhibition by two-fold agar dilution method; type: functional; how it was run: as §2
[8] = test system: Escherichia coli; experiment: Antibacterial activity against Escherichia coli 12140 infected in sc dosed mouse administered at 1 to 5 hrs measured for 3 days; type: functional; conditions: Escherichia coli, 12140, sc; read-out: PD50
How it was run: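 Mice infected intraperitoneally with about 2×10^3 organisms per mouse of E. coli 12140 culture diluted in 5% hog gastric mucin, giving uniformly lethal infection. Fourfold dilutions given subcutaneously in equally divided portions at 1 and 5 h postinfection, five groups per compound. Survivors observed 3 days. PD50 is total dose (mg/kg) protecting 50%, calculated by Litchfield–Wilcoxon method.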

[9] = test system: Pseudomonas aeruginosa; experiment: Antibacterial activity against Pseudomonas aeruginosa 1504 assessed as growth inhibition; type: functional
How it was run: (§3)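 Broth MIC by the standard microtiter technique in unbuffered Mueller-Hinton broth.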

[10] = test system: Pseudomonas aeruginosa; experiment: Antibacterial activity against Pseudomonas aeruginosa 1042 assessed as growth inhibition; type: functional; how it was run: as §3
[11] = test system: Pseudomonas aeruginosa; experiment: Antibacterial activity against Pseudomonas aeruginosa 219 assessed as growth inhibition; type: functional; how it was run: as §3
[12] = test system: Pseudomonas aeruginosa; experiment: Antibacterial activity against Pseudomonas aeruginosa 647 assessed as growth inhibition; type: functional; how it was run: as §3
[13] = test system: Pseudomonas aeruginosa; experiment: Antibacterial activity against Pseudomonas aeruginosa 864 assessed as growth inhibition; type: functional; how it was run: as §3
[14] = test system: Pseudomonas aeruginosa; experiment: Antibacterial activity against Pseudomonas aeruginosa 1062 assessed as growth inhibition; type: functional; how it was run: as §3
[15] = test system: Pseudomonas aeruginosa; experiment: Antibacterial activity against Pseudomonas aeruginosa 1063 assessed as growth inhibition; type: functional; how it was run: as §3
[16] = test system: Pseudomonas aeruginosa; experiment: Antibacterial activity against Pseudomonas aeruginosa 1106 assessed as growth inhibition; type: functional; how it was run: as §3

Structure (SMILES): Cn1nnnc1SCC1=C(C(=O)[O-])N2C(=O)[C@@H](NC(=O)C(NC(=O)[C@H]3C[C@H]3C(=O)[O-])c3ccccc3)[C@H]2SC1.[Na+].[Na+] (mixture of isomers)
- MIC [1]: 6.3 µg/mL
- MIC [2]: 6.3 µg/mL
- MIC [3]: 3.1 µg/mL
- MIC [4]: 3.1 µg/mL
- MIC [5]: 6.3 µg/mL
- MIC [6]: 6.3 µg/mL
- MIC [7]: 200 µg/mL
- ED50 [8]: 25 mg/kg
- MIC [9]: 125 µg/mL
- MIC [10]: 250 µg/mL
- MIC [11]: 125 µg/mL
- MIC [12]: 125 µg/mL
- MIC [13]: 500 µg/mL
- MIC [14]: 250 µg/mL
- MIC [15]: 500 µg/mL
- MIC [16]: > 500 µg/mL
